From ChEMBL document CHEMBL4689842, “EUbOPEN Chemogenomics Library wave 1” (2021)
“And” between values parts separate entries of the source, which are not always exact repeats. Equal values may be shown once.

Test system: HEK-293T
Assay: Multiplex assay against HEK293T;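 as to Population Tubulin-Different-Phenotype (%): share of the cells with healthy nuclei that show this phenotype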
Assay type: toxicity, cell-based
Settings: human
How it was run: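 Cells stained live at seeding with Hoechst33342, BioTracker Green Microtubule Cytoskeleton Dye, MitoTracker Red and Annexin V Alexa Fluor 680 were imaged on a CQ1 microscope at 37°C and 5% CO2 after compound addition. Their classification by CellPathfinder machine-learning gating ran from Hoechst high-intensity objects versus normal cells, to healthy, pyknosed or fragmented nuclei among normal cells, to mitotic or apoptotic among pyknosed cells. Tubulin, mitochondrial-mass and membrane-permeability phenotypes are per cents of healthy-nucleus cells.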

[1] = 12 h, 10 µM, compound concentration 10 uM, replicate 1
[2] = 12 h, 10 µM, compound concentration 10 uM, replicate 2
[3] = 24 h, 10 µM, compound concentration 10 uM, replicate 1
[4] = 24 h, 10 µM, compound concentration 10 uM, replicate 2
[5] = 12 h, 1 µM, compound concentration 1 uM, replicate 1
[6] = 12 h, 1 µM, compound concentration 1 uM, replicate 2
[7] = 24 h, 1 µM, compound concentration 1 uM, replicate 1
[8] = 24 h, 1 µM, compound concentration 1 uM, replicate 2
[9] = 48 h, 1 µM, compound concentration 1 uM, replicate 1
[10] = 48 h, 1 µM, compound concentration 1 uM, replicate 2
[11] = 48 h, 10 µM, compound concentration 10 uM, replicate 1
[12] = 48 h, 10 µM, compound concentration 10 uM, replicate 2

## CN(c1ccccc1CNc1nc(Nc2ccc3c(c2)CC(=O)N3)ncc1C(F)(F)F)S(C)(=O)=O
[1]
  Population Apoptotic (%): 20% and 22%
  Population Fragmented Nuclei (%): 24% and 17%
  Population Healthy Nuclei (%): 40% and 71%
  Population Hoechst High Intensity Objects (%): 21% and 10%
  Population Membrane Permeable-Phenotype (%): 10%
  Population Mitotic Cells (%): 80% and 77%
  Population Normal (%): 78% and 89%
  Population Pyknosed Nuclei (%): 35%
  Total Cell Count: 538 and 612
[2]
  Population Apoptotic (%): 17%
  Population Fragmented Nuclei (%): 3% and 5%
  Population Healthy Nuclei (%): 85% and 90%
  Population Membrane Permeable-Phenotype (%): 5% and 1%
  Population Mitochondria Different-Phenotype (%): 37%
  Population Mitotic Cells (%): 82%
  Population Normal (%): 92% and 97%
  Population Pyknosed Nuclei (%): 10% and 4%
  Total Cell Count: 896 and 1228
[3]
  Population Apoptotic (%): 23% and 26%
  Population Fragmented Nuclei (%): 24% and 15%
  Population Healthy Nuclei (%): 40% and 78%
  Population Hoechst High Intensity Objects (%): 17% and 10%
  Population Membrane Permeable-Phenotype (%): 4% and 9%
  Population Mitotic Cells (%): 76% and 73%
  Population Normal (%): 82% and 89%
  Total Cell Count: 531 and 582
[4]
  Population Apoptotic (%): 17% and 15%
  Population Healthy Nuclei (%): 83%
  Population Hoechst High Intensity Objects (%): 8% and 4%
  Population Membrane Permeable-Phenotype (%): 3% and 2%
  Population Mitochondria Different-Phenotype (%): 41%
  Population Mitotic Cells (%): 82% and 84%
  Population Normal (%): 91% and 95%
  Total Cell Count: 898 and 1570

## CCc1nn(CCCN2CCN(c3cccc(Cl)c3)CC2)c(=O)n1CCOc1ccccc1.Cl [NEFAZODONE HYDROCHLORIDE]
[5]
  Population Apoptotic (%): 47%
  Population Fragmented Nuclei (%): 7%
  Population Healthy Nuclei (%): 45%
  Population Hoechst High Intensity Objects (%): 10%
  Population Membrane Permeable-Phenotype (%): 7%
  Population Mitochondria Different-Phenotype (%): 88%
  Population Mitotic Cells (%): 52%
  Population Normal (%): 89%
  Population Pyknosed Nuclei (%): 46%
  Population Tubulin-Different-Phenotype (%): 72%
[6]
  Population Apoptotic (%): 9%
  Population Fragmented Nuclei (%): 5%
  Population Healthy Nuclei (%): 34%
  Population Hoechst High Intensity Objects (%): 3%
  Population Membrane Permeable-Phenotype (%): 9%
  Population Mitochondria Different-Phenotype (%): 54%
  Population Mitotic Cells (%): 90%
  Population Normal (%): 96%
  Population Pyknosed Nuclei (%): 59%
  Population Tubulin-Different-Phenotype (%): 49%
[1]
  Population Apoptotic (%): 90%
  Population Fragmented Nuclei (%): 29%
  Population Hoechst High Intensity Objects (%): 21%
  Population Mitochondria Different-Phenotype (%): 81%
  Population Mitotic Cells (%): 9%
  Population Normal (%): 78%
  Population Pyknosed Nuclei (%): 53%
  Population Tubulin-Different-Phenotype (%): 81%
[2]
  Population Apoptotic (%): 83%
  Population Fragmented Nuclei (%): 3%
  Population Healthy Nuclei (%): 17%
  Population Hoechst High Intensity Objects (%): 13%
  Population Membrane Permeable-Phenotype (%): 0%
  Population Mitochondria Different-Phenotype (%): 100%
  Population Mitotic Cells (%): 16%
  Population Normal (%): 86%
  Population Pyknosed Nuclei (%): 78%
  Population Tubulin-Different-Phenotype (%): 100%
[7]
  Population Apoptotic (%): 50%
  Population Fragmented Nuclei (%): 8%
  Population Healthy Nuclei (%): 57%
  Population Hoechst High Intensity Objects (%): 6%
  Population Membrane Permeable-Phenotype (%): 3%
  Population Mitochondria Different-Phenotype (%): 89%
  Population Mitotic Cells (%): 50%
  Population Normal (%): 93%
  Population Pyknosed Nuclei (%): 34%
  Population Tubulin-Different-Phenotype (%): 67%
[8]
  Population Apoptotic (%): 23%
  Population Fragmented Nuclei (%): 4%
  Population Healthy Nuclei (%): 47%
  Population Hoechst High Intensity Objects (%): 4%
  Population Membrane Permeable-Phenotype (%): 8%
  Population Mitochondria Different-Phenotype (%): 52%
  Population Mitotic Cells (%): 76%
  Population Normal (%): 95%
  Population Pyknosed Nuclei (%): 47%
  Population Tubulin-Different-Phenotype (%): 64%
[3]
  Population Apoptotic (%): 90%
  Population Fragmented Nuclei (%): 25%
  Population Healthy Nuclei (%): 21%
  Population Hoechst High Intensity Objects (%): 24%
  Population Mitotic Cells (%): 9%
  Population Normal (%): 75%
  Population Pyknosed Nuclei (%): 52%
[4]
  Population Apoptotic (%): 97%
  Population Fragmented Nuclei (%): 6%
  Population Healthy Nuclei (%): 19%
  Population Hoechst High Intensity Objects (%): 10%
  Population Membrane Permeable-Phenotype (%): 0%
  Population Mitochondria Different-Phenotype (%): 100%
  Population Mitotic Cells (%): 2%
  Population Normal (%): 89%
  Population Pyknosed Nuclei (%): 73%
  Population Tubulin-Different-Phenotype (%): 100%
[9]
  Population Apoptotic (%): 31%
  Population Fragmented Nuclei (%): 7%
  Population Healthy Nuclei (%): 77%
  Population Hoechst High Intensity Objects (%): 5%
  Population Membrane Permeable-Phenotype (%): 2%
  Population Mitochondria Different-Phenotype (%): 49%
  Population Mitotic Cells (%): 68%
  Population Normal (%): 94%
  Population Pyknosed Nuclei (%): 14%
  Population Tubulin-Different-Phenotype (%): 44%
[10]
  Population Apoptotic (%): 17%
  Population Fragmented Nuclei (%): 4%
  Population Healthy Nuclei (%): 72%
  Population Hoechst High Intensity Objects (%): 1%
  Population Membrane Permeable-Phenotype (%): 6%
  Population Mitochondria Different-Phenotype (%): 27%
  Population Mitotic Cells (%): 82%
  Population Normal (%): 98%
  Population Pyknosed Nuclei (%): 22%
  Population Tubulin-Different-Phenotype (%): 49%
[11]
  Population Apoptotic (%): 90%
  Population Fragmented Nuclei (%): 21%
  Population Healthy Nuclei (%): 33%
  Population Hoechst High Intensity Objects (%): 15%
  Population Membrane Permeable-Phenotype (%): 1%
  Population Mitochondria Different-Phenotype (%): 98%
  Population Mitotic Cells (%): 9%
  Population Normal (%): 84%
  Population Pyknosed Nuclei (%): 44%
  Population Tubulin-Different-Phenotype (%): 94%
[12]
  Population Apoptotic (%): 95%
  Population Fragmented Nuclei (%): 6%
  Population Healthy Nuclei (%): 27%
  Population Hoechst High Intensity Objects (%): 12%
  Population Membrane Permeable-Phenotype (%): 0%
  Population Mitochondria Different-Phenotype (%): 100%
  Population Mitotic Cells (%): 4%
  Population Normal (%): 87%
  Population Pyknosed Nuclei (%): 65%
  Population Tubulin-Different-Phenotype (%): 100%
